Bioassay records deposited in PubChem BioAssay by Broad Institute.
CAL PDZ FP-1 = human CAL PDZ-peptide interaction inhibition. Q9HD26. purified CAL PDZ, TMR-peptide fluorescence polarization, 1 h. inhibition, % at 20 µM. 330,000 tested, 0.02% active;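 active means highest replicate inhibition of at least 40%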;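 further: plate controls were DMSO neutral control wells for no effect and unlabeled competitor peptide control wells for full effect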
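Material: tagged CAL PDZ protein CerCALP, purified; buffer or medium: sodium phosphate/NaCl buffer pH 7.4 with TCEP, IgG, Thesit; also added: fluorescent TMR peptide probe; schedule: 1 h incubation at room temperature before polarization reading; technique: fluorescence polarization from S- and P-plane intensities, G-factor corrected; control set: unlabelled peptide and DMSO controls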
Rtt109 HAT inh = blocks Candida albicans Rtt109/Vps75 acetyltransferase activity | purified Rtt109/Vps75, ThioGlo CoA-SH fluorescence, 4 h | inhibition, % at 34.9 µM | 330,000 tested, 0.16% active;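 active means inhibition of at least 50% in every replicate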
Target sequence (Q5AAJ8 whole entry, looked up): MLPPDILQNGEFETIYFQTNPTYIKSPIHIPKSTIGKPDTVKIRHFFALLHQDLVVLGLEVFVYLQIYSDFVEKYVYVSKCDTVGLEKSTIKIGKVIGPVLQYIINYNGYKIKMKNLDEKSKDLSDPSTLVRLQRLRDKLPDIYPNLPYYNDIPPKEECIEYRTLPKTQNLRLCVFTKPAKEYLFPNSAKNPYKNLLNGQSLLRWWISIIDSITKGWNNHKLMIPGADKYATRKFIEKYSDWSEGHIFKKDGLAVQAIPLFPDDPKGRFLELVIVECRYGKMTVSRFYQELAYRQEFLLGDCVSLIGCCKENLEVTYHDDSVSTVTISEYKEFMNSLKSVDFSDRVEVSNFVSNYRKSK
Dyrk1A ADPGlo = Dyrk1A (rat) kinase inhibition; Q63470; ADP-Glo luminescence, NFATc1 peptide; inhibition, % at 12.5 µM; 310,000 tested, 0.43% active; AID 504441; in the data active means inhibition above about 50%;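 further: plate controls were vehicle with enzyme for no effect and no enzyme for full effect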
CAL PDZ FP-2 = blocks peptide binding to the human CAL PDZ domain. purified CAL PDZ, TMR-peptide fluorescence polarization, 1 h. Q9HD26. inhibition, % at 24.9 µM. 300,000 tested, 0.92% active;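 active means mean inhibition of at least 30% with at least half of replicates also reaching 30%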;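 further: 0% = DMSO neutral control and 100% = excess unlabeled competitor peptide PRC23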
ALR H2O2 inh = blocks human ALR sulfhydryl oxidase activity; P55789; 290,000 tested, 3.8% active; inhibition, % (test concentration not listed); purified ALR, DTT oxidation, H2O2 HRP-luminol luminescence;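 active means mean replicate inhibition above about 79%, with every replicate also reaching it, limit read from the data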
Target sequence (P55789 whole entry, looked up): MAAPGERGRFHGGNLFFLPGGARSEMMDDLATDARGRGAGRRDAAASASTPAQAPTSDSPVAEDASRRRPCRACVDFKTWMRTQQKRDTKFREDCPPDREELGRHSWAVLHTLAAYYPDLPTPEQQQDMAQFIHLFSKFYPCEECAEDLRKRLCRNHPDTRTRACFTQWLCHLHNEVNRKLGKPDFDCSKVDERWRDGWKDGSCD
* hit, by the source's call; · = no result shown. Hits are enriched below; roughly 4.3% of the tested compounds scored in any of these assays.

SMILES | CAL PDZ FP-1 | Rtt109 HAT inh | Dyrk1A ADPGlo | CAL PDZ FP-2 | ALR H2O2 inh
S=c1[nH]nc(C2CCCCC2)n1/N=C/c1ccccc1 | -0.7 | 14.1 | 21.1 | -6.7 | -1.7
Cc1cccc2nc(COc3ccc(Cl)c4cccnc34)cn12 | -4.8 | 0.5 | 1.8 | -0.1 | -20.5
CCCCC(=O)NC(c1ccccc1Cl)c1ccc2cccnc2c1O (stereo not drawn) | -0.2 | 2.4 | 0.5 | 58.3* | ·
CN(C)c1ccc(/C=c2\sc3n(c2=O)CCCN=3)cc1 | 1.7 | 16.3 | 6.8 | -1.5 | 98.6*
Cc1cc(N2CCN(c3ccccc3)CC2)nc2ccccc12 | · | -3.9 | 2.6 | 62.1* | 18.0
Cc1ccc(-n2ncc3c(=O)[nH]c(SCC(=O)N4CC(=O)Nc5ccccc54)nc32)cc1 | 0.2 | 1.4 | 3.3 | -1.5 | ·
COC1CCCN(C(=O)c2cccc(OC3CCN(S(=O)(=O)N(C)C)CC3)c2)C1 (stereo not drawn) | -0.4 | -8.7 | -2.2 | 1.0 | 0.0
O=C(c1cccc(C(F)(F)F)c1)c1c[nH]c(C(=O)NCC2CCCO2)c1 (stereo not drawn) | -1.0 | 15.6 | · | -5.0 | -3.4
CCC1C(=O)N=C(SCC(=O)Nc2ccc(Br)cn2)NC1=O (stereo not drawn) | -4.0 | -16.3 | 15.1 | · | 98.6*
CN(C(=O)COC(=O)c1ccc2c(=O)n3c(nc2c1)CCC3)C1CCS(=O)(=O)C1 (stereo not drawn) | 0.1 | -8.7 | -4.9 | -1.9 | 19.3
O=C(c1ccccc1)c1cccn1CC(=O)N1CCN(c2ccccc2)CC1 | -0.4 | -6.4 | 5.8 | -2.4 | 96.8*
CCOc1ccccc1N1CCN(CC(=O)NCCc2ccc(S(N)(=O)=O)cc2)CC1 | 1.2 | -8.7 | -2.7 | -2.5 | 14.1
Cc1ccc(-c2cc(-c3n[nH]c(=S)n3C)c3ccccc3n2)cc1 | -1.8 | 24.8 | 1.8 | -2.6 | 97.0*
O=C(NCc1ccc2c(c1)OCO2)c1ccc(Cl)nc1 | -0.1 | -7.9 | -2.1 | 98.9* | -2.2
COC(=O)C(NC(=O)C(C)NC(=O)OCc1ccccc1)C(C)C (stereo not drawn) | 0.2 | 1.4 | 1.7 | · | -5.5
Cc1ccc(NC(=O)CCCc2ccccc2)c([N+](=O)[O-])c1 | · | -3.1 | -7.2 | 33.5* | 14.3
CCn1cc(C(=O)N[C@H](C(=O)O)C(C)C)c(=O)c2cc3c(cc21)OCO3 | · | -1.5 | 4.7 | 46.3* | -0.3
CCN(Cc1nc2ccccc2n1C)c1ccccc1 | -1.0 | -6.2 | · | -2.5 | 98.5*
CCCCCCC(=O)Nc1ccc(Br)cn1 | -2.3 | 3.6 | 4.5 | 63.0* | -0.7
COc1ccc(OC)c(NC(=O)c2ccc3c(c2)OCO3)c1 | -1.0 | 4.0 | -9.5 | -1.5 | -11.7
O=c1c(Cc2c(F)cccc2Cl)c(O)ccn1CCc1c[nH]c2ccccc12 | -2.5 | 6.3 | -8.1 | -3.3 | ·
COc1cccc(-c2nc(CS(=O)CC(=O)O)c(C)o2)c1 (stereo not drawn) | -0.4 | -7.4 | 2.6 | · | 99.0*
C/C(=N\NC(=O)CNc1cccc2ccccc12)c1ccccc1 | 0.2 | -20.4 | -4.0 | 31.0* | -15.9
CC(C)N=c1scc(-c2cccs2)n1/N=C/c1ccc(O)c(O)c1O | -0.4 | -6.3 | 1.9 | -3.9 | 87.7*
CC(C)CN1C(=O)c2ccc(NC(=O)Cc3ccccc3)cc2C1=O | -0.2 | -7.9 | -3.5 | 74.3* | -14.8
SMILES | CAL PDZ FP-1 | Rtt109 HAT inh | Dyrk1A ADPGlo | CAL PDZ FP-2 | ALR H2O2 inh
Cn1c(=O)[nH]c(=O)c2c1nc(Br)n2C/C=N/Nc1ccccc1 | 0.8 | -0.5 | · | 5.9 | 100.3*
N#CCC(=O)Nc1ccc(C(=O)NCCc2c[nH]c3ccccc23)cc1 | -2.1 | -1.4 | -1.6 | -5.7 | 98.5*
O=C(O)c1cccc(N/N=C/c2cc(Br)cc(Br)c2O)c1 | -0.2 | 18.1 | -4.2 | -2.0 | 98.4*
Cc1cc(C(=O)N/N=C/c2ccc3c(c2)OCO3)c(C)o1 | -1.6 | -9.1 | 0.3 | · | 94.6*
COc1cc(C(C)=O)ccc1OCC(O)CN1CCN(c2ccc(C)c(C)c2)CC1 (stereo not drawn) | -0.2 | -2.1 | -5.2 | · | 98.0*
O=C(CSc1nnc2n1CCCN2)c1ccc([N+](=O)[O-])cc1 | 0.8 | 0.8 | · | 4.0 | 97.4*
Cc1cc(Cl)ccc1OCCCC(=O)Nc1ccc(S(=O)(=O)Nc2ncccn2)cc1 | -1.8 | -4.6 | 3.2 | · | ·
CCN(CC)CCn1c2c(c(SCC(=O)Nc3ccccc3Cl)nc1=O)CCCC2 | -0.5 | · | -3.7 | -1.0 | -16.1
CCCN1CCC(=O)N(CCSc2ccccc2)CC1 | -1.7 | -8.2 | -30.9 | 1.6 | -3.2
C=CCOc1ccc(C(c2c(C(=O)O)[nH]c3ccccc23)c2c(C(=O)O)[nH]c3ccccc23)cc1 | 3.3 | -3.7 | -4.4 | -3.1 | 10.1
CC(C)CC(NC(=O)C(NC(=O)C1CCC(=O)N1C(=O)OCc1ccccc1)C(C)C)C(=O)N1CCCC1C(N)=O (stereo not drawn) | -1.3 | 5.6 | 0.8 | -5.1 | -0.1
O=C(COC(=O)c1ccc(Cl)nc1)Nc1ccc(N2CCCCC2)cc1 | · | -4.0 | -5.9 | 41.2* | 5.1
O=C1NC2(CCCCCC2)C(=O)N1Cc1ccccc1Br | -0.5 | 2.5 | 1.2 | 48.0* | -1.0
C=CCSc1nnc(NC(=O)c2cccc(S(=O)(=O)N(C)c3ccccc3)c2)s1 | -1.0 | -0.9 | -5.3 | 1.0 | 0.8
Cc1cccc(N2CCN(C(=O)c3ccncc3)CC2C)c1 (stereo not drawn) | -0.5 | -5.9 | -3.2 | 2.8 | 98.3*
O=C(Nc1ccccc1O)c1cc(S(=O)(=O)N2CCOCC2)c(Cl)cc1Cl | -2.1 | 25.6 | 9.9 | -2.6 | 90.4*
Cc1ccc(-c2nnc(CCC(=O)NCC3C4CC5CC(C4)CC3C5)o2)s1 (stereo not drawn) | 0.1 | 0.7 | 2.2 | -5.7 | -5.4
CC(Cc1ccco1)NC(=O)c1cccc(S(=O)(=O)N(C)C)c1 (stereo not drawn) | -1.1 | 18.3 | -8.4 | · | ·
O=C(NCCCN1CCCC1)c1ccc2c(Cl)c3c(nc2c1)CCCC3 | -5.7 | 7.6 | 4.5 | -2.5 | 94.2*
COCc1cc(=O)n2[nH]cc(-c3ccccc3)c2n1 | 1.9 | 2.8 | 11.9 | -4.0 | 50.0
COc1ccccc1C(=O)N/N=C(\C)CC(=O)Nc1ccccn1 | -1.0 | 7.4 | -4.2 | · | 5.9
C=CCn1c(N)c(C(=O)N2CCOCC2)sc1=S | -1.4 | -0.7 | · | 13.6 | 98.6*
COc1cc(Cn2cnnn2)ccc1O | -0.1 | 3.7 | 9.0 | -2.2 | 80.5*
COc1cc(C(=O)O)ccc1O | -0.1 | -6.3 | 0.2 | -2.6 | -2.8
Cc1cccc(-n2ncc3c(=O)[nH]c(SCC(=O)N4CC(=O)Nc5ccccc54)nc32)c1 | 0.0 | -8.9 | -2.0 | 37.4* | 1.0
CS(=O)(=O)N(CC(=O)N1CCc2ccccc2C1)Cc1ccccc1 | 0.0 | -6.1 | -2.7 | 11.0 | -1.2
